# Source: ChEMBL document CHEMBL2311400, “Synthesis and biological evaluation of 4-(aminomethyl)-1-hydroxypyrazole analogues of muscimol as γ-aminobutyric acid(a) receptor agonists” (J Med Chem, 2013)
# Active and inactive are the calls of the source. No cut-off for these calls is given here.
# Key:
# [1] = Displacement of [3H]muscimol from GABAA receptor in rat synaptic membrane after 60 mins by scintillation counting analysis; type: cell membranes
# Procedure, shortened: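 Membranes from cortex and central hemispheres of male SPRD rat brains, washed repeatedly in 50 mM Tris-HCl pH 7.4. 70–80 μg protein per well incubated with [3H]muscimol. Separated by GF/C filtration with ice-cold buffer washes; bound radioactivity counted by scintillation. Nonspecific binding defined with 1.0 mM GABA.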
# [2] = target: T1, GABA-A receptor; alpha-1/beta-2/gamma-2 (Homo sapiens, UniProt P14867+P18507+P47870); assay: Agonist activity at human GABAA alpha1beta2gamma2S receptor expressed in HEK293 cells by patch clamp electrophysiology assay; type: cell-based
# T1 sequence (P14867 whole entry): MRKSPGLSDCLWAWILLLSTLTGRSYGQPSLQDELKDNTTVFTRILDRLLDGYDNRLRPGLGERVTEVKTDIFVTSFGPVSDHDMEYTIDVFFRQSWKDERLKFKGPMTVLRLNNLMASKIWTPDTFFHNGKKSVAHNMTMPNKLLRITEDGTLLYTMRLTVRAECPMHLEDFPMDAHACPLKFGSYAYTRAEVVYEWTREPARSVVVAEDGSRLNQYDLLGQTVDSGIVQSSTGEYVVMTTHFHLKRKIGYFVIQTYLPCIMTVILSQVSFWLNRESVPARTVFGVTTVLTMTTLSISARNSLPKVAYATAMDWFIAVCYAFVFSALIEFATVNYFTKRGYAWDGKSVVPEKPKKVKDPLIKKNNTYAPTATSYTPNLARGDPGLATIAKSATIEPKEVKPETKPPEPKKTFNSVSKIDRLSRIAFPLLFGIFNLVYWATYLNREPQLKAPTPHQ
# T1 sequence (P47870 whole entry): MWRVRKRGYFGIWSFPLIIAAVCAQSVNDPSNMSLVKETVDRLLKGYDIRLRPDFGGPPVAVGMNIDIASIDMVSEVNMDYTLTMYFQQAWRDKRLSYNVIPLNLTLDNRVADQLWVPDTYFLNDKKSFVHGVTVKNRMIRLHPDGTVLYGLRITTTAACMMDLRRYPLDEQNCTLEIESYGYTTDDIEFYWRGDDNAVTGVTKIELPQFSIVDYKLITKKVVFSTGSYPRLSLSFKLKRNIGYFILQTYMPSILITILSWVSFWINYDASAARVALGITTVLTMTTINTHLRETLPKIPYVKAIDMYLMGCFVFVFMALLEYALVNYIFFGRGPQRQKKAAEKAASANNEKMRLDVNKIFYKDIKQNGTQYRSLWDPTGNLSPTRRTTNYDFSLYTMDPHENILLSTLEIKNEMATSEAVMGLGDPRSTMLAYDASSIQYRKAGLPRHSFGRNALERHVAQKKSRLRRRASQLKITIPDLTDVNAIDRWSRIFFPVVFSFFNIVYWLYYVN
# T1 sequence (P18507 whole entry): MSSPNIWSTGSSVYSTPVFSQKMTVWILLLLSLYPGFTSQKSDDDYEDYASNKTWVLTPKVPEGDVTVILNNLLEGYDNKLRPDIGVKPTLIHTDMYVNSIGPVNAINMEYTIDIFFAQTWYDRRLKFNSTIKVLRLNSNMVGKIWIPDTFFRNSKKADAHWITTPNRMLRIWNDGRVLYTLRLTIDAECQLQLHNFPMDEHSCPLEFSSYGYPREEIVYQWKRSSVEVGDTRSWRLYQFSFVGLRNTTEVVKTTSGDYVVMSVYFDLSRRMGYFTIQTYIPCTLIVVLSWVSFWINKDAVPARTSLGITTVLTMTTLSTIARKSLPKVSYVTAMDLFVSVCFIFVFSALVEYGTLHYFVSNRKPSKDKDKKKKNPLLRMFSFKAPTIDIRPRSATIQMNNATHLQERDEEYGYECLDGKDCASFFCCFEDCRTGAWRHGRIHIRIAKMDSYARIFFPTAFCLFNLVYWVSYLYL
# [3] = target: T2, GABA-A receptor; alpha-1/beta-2/gamma-2 (Homo sapiens) (UniProt P14867+P47870+P18507); assay: Agonist activity at human GABAA alpha1beta2gamma2S receptor expressed in HEK293 cells by patch clamp electrophysiology assay relative to GABA; type: cell-based
# [4] = target: T3, Gamma-aminobutyric acid receptor subunit rho-1 (Homo sapiens, UniProt P24046); assay: Agonist activity at human GABAA rho1 receptor expressed in HEK293 cells at up to 300 uM by patch clamp electrophysiology assay; type: cell-based
# T3 sequence (P24046 whole entry): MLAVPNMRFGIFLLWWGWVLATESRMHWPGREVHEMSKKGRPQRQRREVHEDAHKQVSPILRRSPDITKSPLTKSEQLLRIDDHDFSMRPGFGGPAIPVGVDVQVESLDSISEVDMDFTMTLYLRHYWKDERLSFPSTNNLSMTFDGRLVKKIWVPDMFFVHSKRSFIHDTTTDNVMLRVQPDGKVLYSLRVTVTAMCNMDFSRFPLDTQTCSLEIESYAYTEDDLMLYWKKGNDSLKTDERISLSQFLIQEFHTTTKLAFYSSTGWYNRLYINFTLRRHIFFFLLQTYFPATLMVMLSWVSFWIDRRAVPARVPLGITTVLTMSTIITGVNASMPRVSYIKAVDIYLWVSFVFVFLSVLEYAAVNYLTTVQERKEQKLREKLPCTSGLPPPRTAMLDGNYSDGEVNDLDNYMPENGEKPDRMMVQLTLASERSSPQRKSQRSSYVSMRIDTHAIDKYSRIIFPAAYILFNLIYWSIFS
# [5] = target: T1, GABA-A receptor; alpha-1/beta-2/gamma-2; assay: Agonist activity at human GABAA alpha1beta2gamma2S receptor expressed in TSA201 cells after 1 min by FLIPR assay; type: cell-based
# Procedure, shortened: (§1)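 tsA201 cells transfected with 1 μg α (1, 2, 3 or 5), 1 μg β2 and 3 μg γ2S cDNA (Polyfect). Cells replated onto poly-D-lysine plates and assayed 16–24 h later. Loaded with FMP blue dye in Krebs buffer pH 7.4 for 30 min at 37 °C.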
# [6] = target: T3, Gamma-aminobutyric acid receptor subunit rho-1; assay: Agonist activity at human GABAA rho1 receptor expressed in TSA201 cells after 1 min by FLIPR assay; type: cell-based
# Procedure, shortened: (§2)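 tsA201 cells transfected with 5 μg human ρ1 cDNA, then plated on poly-D-lysine plates for 16–24 h. Loaded with FLIPR membrane potential blue dye in Krebs buffer (pH 7.4), 30 min at 37 °C. Emission at 560 nm (excitation 530 nm) recorded before and up to 1 min after agonist addition. Curves fitted from ΔFU; duplicate, at least three times.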
# [7] = target: T4, GABA A receptor alpha-3/beta-2/gamma-2 (Homo sapiens, UniProt P18507+P34903+P47870); assay: Agonist activity at human GABAA alpha3beta2gamma2S receptor expressed in TSA201 cells after 1 min by FLIPR assay; type: cell-based; procedure, shortened: as §1
# T4 sequence (P47870 whole entry): T1 sequence (P47870 whole entry)
# T4 sequence (P18507 whole entry): T1 sequence (P18507 whole entry)
# T4 sequence (P34903 whole entry): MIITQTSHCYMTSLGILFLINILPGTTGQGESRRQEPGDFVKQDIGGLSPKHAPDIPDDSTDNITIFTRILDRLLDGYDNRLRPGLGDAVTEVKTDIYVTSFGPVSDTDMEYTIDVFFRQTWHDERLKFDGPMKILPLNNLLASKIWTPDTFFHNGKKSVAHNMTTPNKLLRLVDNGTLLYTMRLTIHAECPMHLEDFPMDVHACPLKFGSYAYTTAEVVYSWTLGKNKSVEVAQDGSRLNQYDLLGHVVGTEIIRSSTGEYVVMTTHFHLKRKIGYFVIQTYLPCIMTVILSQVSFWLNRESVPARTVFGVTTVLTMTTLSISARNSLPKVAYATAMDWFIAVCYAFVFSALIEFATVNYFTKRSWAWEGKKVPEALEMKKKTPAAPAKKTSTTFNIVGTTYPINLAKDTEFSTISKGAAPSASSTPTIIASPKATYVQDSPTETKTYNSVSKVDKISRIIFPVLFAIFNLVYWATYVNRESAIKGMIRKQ
# [8] = Agonist activity at human GABAA alpha5beta2gamma2S receptor expressed in TSA201 cells after 1 min by FLIPR assay; type: cell-based; conditions: tsA201, 1 min
# [9] = target: T5, GABA A receptor alpha-2/beta-2/gamma-2 (Homo sapiens, UniProt P18507+P47869+P47870); assay: Agonist activity at human GABAA alpha2beta2gamma2S receptor expressed in TSA201 cells after 1 min by FLIPR assay; type: cell-based; procedure, shortened: as §1
# T5 sequence (P47870 whole entry): T1 sequence (P47870 whole entry)
# T5 sequence (P18507 whole entry): T1 sequence (P18507 whole entry)
# T5 sequence (P47869 whole entry): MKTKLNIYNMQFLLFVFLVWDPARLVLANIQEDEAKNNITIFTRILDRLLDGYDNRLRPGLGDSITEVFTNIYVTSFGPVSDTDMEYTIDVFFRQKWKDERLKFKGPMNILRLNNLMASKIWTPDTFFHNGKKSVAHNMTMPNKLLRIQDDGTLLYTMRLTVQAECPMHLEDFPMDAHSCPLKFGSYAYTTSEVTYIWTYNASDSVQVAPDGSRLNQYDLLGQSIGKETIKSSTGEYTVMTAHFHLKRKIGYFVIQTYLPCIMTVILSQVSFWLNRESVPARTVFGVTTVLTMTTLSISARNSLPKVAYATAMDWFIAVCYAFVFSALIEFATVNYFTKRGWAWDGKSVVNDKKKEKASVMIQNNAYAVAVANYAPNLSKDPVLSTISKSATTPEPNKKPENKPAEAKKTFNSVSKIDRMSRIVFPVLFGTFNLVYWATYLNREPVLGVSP
# [10] = target: T3, Gamma-aminobutyric acid receptor subunit rho-1; assay: Agonist activity at human GABAA rho1 receptor expressed in HEK293 cells by patch clamp electrophysiology assay relative to GABA; type: cell-based
# Procedure, shortened: (§3)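 Human ρ1 (pCDNA3) co-transfected with a GFP plasmid into HEK 293 cells. Whole-cell voltage clamp at −60 mV, 40–72 h after transfection, room temperature (20–22 °C). Extracellular solution pH 7.35; intrapipette solution with KCl 140 mM, EGTA 10 mM, MgATP 2 mM, pH 7.3.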
# [11] = target: GABA A receptor alpha-2/beta-2/gamma-2 (Homo sapiens) (UniProt P47870+P18507+P47869); assay: Agonist activity at human GABAA alpha2beta2gamma2S receptor expressed in TSA201 cells after 1 min by FLIPR assay relative to GABA; type: cell-based
# Procedure, shortened: as §1, with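 “°C. Fluorescence (ex 530/em 560 nm) read before and up to 1 min after agonist addition. ΔFU concentration-response curves; duplicate, ≥3 experiments.” for “°C.”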
# [12] = tested on: TSA201; assay: Agonist activity at human GABAA alpha5beta2gamma2S receptor expressed in TSA201 cells after 1 min by FLIPR assay relative to GABA; type: cell-based
# Procedure, shortened: as §1, with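 “°C. Fluorescence (ex 530/em 560 nm) read before and up to 1 min after agonist addition. ΔFU concentration-response curves; duplicate, ≥3 experiments.” for “°C.”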
# [13] = target: T2, GABA-A receptor; alpha-1/beta-2/gamma-2 (Homo sapiens); assay: Agonist activity at human GABAA alpha1beta2gamma2S receptor expressed in TSA201 cells after 1 min by FLIPR assay relative to GABA; type: cell-based
# Procedure, shortened: as §1, with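 “°C. Fluorescence (ex 530/em 560 nm) read before and up to 1 min after agonist addition. ΔFU concentration-response curves; duplicate, ≥3 experiments.” for “°C.”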
# [14] = target: GABA A receptor alpha-3/beta-2/gamma-2 (Homo sapiens) (UniProt P47870+P18507+P34903); assay: Agonist activity at human GABAA alpha3beta2gamma2S receptor expressed in TSA201 cells after 1 min by FLIPR assay relative to GABA; type: cell-based
# Procedure, shortened: as §1, with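 “°C. Fluorescence (ex 530/em 560 nm) read before and up to 1 min after agonist addition. ΔFU concentration-response curves; duplicate, ≥3 experiments.” for “°C.”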
# [15] = target: T3, Gamma-aminobutyric acid receptor subunit rho-1; assay: Agonist activity at human GABAA rho1 receptor expressed in HEK293 cells by patch clamp electrophysiology assay; type: cell-based; procedure, shortened: as §3
# [16] = target: T3, Gamma-aminobutyric acid receptor subunit rho-1; assay: Agonist activity at human GABAA rho1 receptor expressed in TSA201 cells after 1 min by FLIPR assay relative to GABA; type: cell-based; procedure, shortened: as §2
# [17] = target: T2, GABA-A receptor; alpha-1/beta-2/gamma-2 (Homo sapiens); assay: Agonist activity at human GABAA alpha1beta2gamma2S receptor expressed in HEK293 cells at up to 300 uM by patch clamp electrophysiology assay; type: cell-based
Structure (SMILES),Ki [1],pKi [1],EC50 [5],EC50 [6],also measured
NCc1cn(O)nc1Cc1ccccc1,> 100 µM,–,–,–,–
Cc1c(CN)cnn1O,15 µM,4.82,> 500 µM,> 500 µM,EC50 [2]: > 10 µM; Rmax [3]: > 64%; Activity [4]: inactive
Oc1noc2c1CCNC2 [GABOXADOL],0.16 µM,–,14 µM,–,–
On1ncc2c1CCNC2,> 100 µM,–,–,–,–
NCc1cc(O)no1 [MUSCIMOL],0.007 µM,–,0.54 µM,0.7 µM,EC50 [7]: 0.21 µM; EC50 ([8]; read-out: EC50): 0.054 µM; EC50 ([8]; read-out: pEC50 (converted)): 0.0537 µM; EC50 [9]: 0.41 µM
NCc1cn(O)nc1CCc1ccncc1,> 100 µM,–,–,–,–
NCc1cn(O)nc1CCc1ccccc1,> 100 µM,–,–,–,–
CCc1nn(O)cc1CN,94 µM,4.03,> 500 µM,> 500 µM,–
NCc1cnn(O)c1,0.22 µM,6.68,13 µM,3.1 µM,EC50 [2]: 19 µM; Rmax [3]: 69%; Rmax [10]: 70%; EC50 [7]: 5.6 µM; Rmax [11]: 77%; Rmax [12]: 77%; EC50 ([8]; read-out: EC50): 0.78 µM; EC50 ([8]; read-out: pEC50 (converted)): 0.794 µM; Rmax [13]: 77%; EC50 [9]: 4.5 µM; Rmax [14]: 77%; EC50 [15]: 55 µM; Rmax [16]: 77%
Cc1c(O)noc1CN,54 µM,4.28,–,–,Activity [4]: inactive; Activity [17]: inactive
